INS-1E rescue: rescue of cytokine-induced death in INS-1E beta cells; 20,000 tested, 0.1% active; protection from cytokine-induced ATP loss, % at 10 µM; INS-1E cytokine-induced death, ATP luminescence, 48 h; normalised: neutral wells 0, positive control 100;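 active = mean replicate protection from cytokine-induced ATP loss at least 50% and at least 75% of replicates each reaching 50%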
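Assay system – rat INS-1E insulinoma cell line · Quantity – 8000 cells per well · Buffer or medium – RPMI without phenol red, 5% FBS · Schedule – 48 h co-treatment, 10 min post-lysis read · Technique – luminescent ATP assay (CellTiter-Glo)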
A1 apoptosis 2: compounds inhibiting A1, read as caspase activation; MEF A1-2A-BIM cells, caspase-Glo luminescence, 3 h; percent of clofoctol response, DMSO zero; caspase activation, % (no concentration beside the values); 24,000 tested, under 10 active; AID 2465; in the data active = caspase activation above about 5.9%
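Material: mouse embryonic fibroblasts co-expressing A1 and BIM (A1-2A-BIM), primed for A1 dependence / Quantity: 2500 cells/well / Buffer or medium: RPMI-1640 growth medium with 10% FBS / Doses: 50 nL compound per well, pinned / Schedule: 3 h compound exposure at 37 °C / Signal: Caspase-Glo luminescence (DEVD substrate) / Measure: Caspase-3/7 activation, seen as rise in luminescence signal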
T cruzi intra: intracellular Trypanosoma cruzi inhibition. 22,000 tested, 4.9% active. activity score (inhibition), % at 5.01 µM. AID 651903. intracellular Trypanosoma cruzi in host cells, plate reader; in the data active = activity score above about 55%;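 note: parasites and compound incubated about four days before reading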
Of the large screens only hits and unclear results are named; the others gave an inactive call. Shown is part of a subset that was picked to be rich in hits.

C[C@H](CO)N1C[C@H](C)[C@H](CN(C)Cc2ccncc2)Oc2ccc(NC(=O)Nc3ccccc3)cc2CC1=O	none
C[C@@H]1CN([C@@H](C)CO)C(=O)c2cccc(NC(=O)c3ccncc3)c2O[C@@H]1CN(C)Cc1ccc(Cl)c(Cl)c1	T cruzi intra 67.8
O=C(CCCCCC(=O)N/N=C/c1ccc([N+](=O)[O-])s1)NO	T cruzi intra 64 (no result: A1 apoptosis 2)
CC(C)NC(=O)N(C)C[C@@H]1Oc2ccc(NC(=O)Cn3cnnn3)cc2C(=O)N([C@H](C)CO)C[C@H]1C	none
C[C@H]1CN([C@@H](C)CO)C(=O)Cc2cc(NC(=O)Nc3ccc4c(c3)OCO4)ccc2O[C@@H]1CN(C)Cc1ccc(C(F)(F)F)cc1	T cruzi intra 71.3
C[C@@H]1CCCCO[C@@H](CN(C)S(=O)(=O)c2ccc(Cl)cc2)[C@@H](C)CN([C@@H](C)CO)C(=O)c2cc(NC(=O)C3CCCCC3)ccc2O1	none (no result: INS-1E rescue, T cruzi intra)
Cc1noc(C)c1NC(=O)Nc1cccc2c1O[C@@H](CN(C)S(C)(=O)=O)[C@@H](C)CN([C@@H](C)CO)C2=O	T cruzi intra 66.6 (no result: A1 apoptosis 2)
O=C(CCCCCCC(=O)Nc1ccccc1O)N/N=C/c1ccc([N+](=O)[O-])s1	T cruzi intra 89.5
C[C@@H]1CN([C@@H](C)CO)C(=O)c2cc(NC(=O)CCCCCC(=O)Nc3ccccc3N)ccc2O[C@@H]1CN(C)Cc1ccc2c(c1)OCO2	none
C[C@@H]1CN([C@@H](C)CO)C(=O)c2cc(NC(=O)Nc3ccc(C(F)(F)F)cc3)ccc2O[C@H]1CN(C)Cc1ccc(-c2ccccc2)cc1	none
C[C@@H]1CCCCO[C@H](CN(C)C(=O)Nc2ccccc2)[C@H](C)CN([C@@H](C)CO)C(=O)c2cc(NS(=O)(=O)c3ccc(F)cc3)ccc2O1	none (no result: INS-1E rescue, T cruzi intra)
COc1ccc(NC(=O)Nc2cccc3c2O[C@H](CN(C)Cc2ccc(C(=O)Nc4ccccc4N)cc2)[C@@H](C)CN([C@@H](C)CO)C3=O)cc1	T cruzi intra 55.5 (no result: A1 apoptosis 2)
C[C@@H]1CN([C@H](C)CO)C(=O)Cc2cc(NC(=O)CCC(F)(F)F)ccc2O[C@H]1CN(C)Cc1ccc(C(F)(F)F)cc1	none (no result: A1 apoptosis 2)
C[C@H]1CN([C@@H](C)CO)C(=O)Cc2cc(NC(=O)Nc3ccc(F)cc3)ccc2O[C@H]1CN(C)Cc1ccc2c(c1)OCO2	none (no result: A1 apoptosis 2)
C[C@@H]1CN([C@H](C)CO)C(=O)Cc2cc(NS(=O)(=O)c3ccccc3)ccc2O[C@H]1CN(C)Cc1ccc(C(F)(F)F)cc1	none
C[C@H]1CN([C@@H](C)CO)C(=O)c2cccc(NC(=O)c3ccncc3)c2O[C@H]1CN(C)C(=O)Nc1ccccc1	T cruzi intra 79.4
Cc1ccc(S(=O)(=O)N(C)C[C@H]2Oc3c(NC(=O)Nc4ccc(C(F)(F)F)cc4)cccc3C(=O)N([C@H](C)CO)C[C@H]2C)cc1	none (no result: A1 apoptosis 2)
C[C@H]1CN([C@@H](C)CO)C(=O)Cc2cc(NC(=O)Nc3ccc(C(F)(F)F)cc3)ccc2O[C@@H]1CN(C)Cc1ccc(Cl)c(Cl)c1	none (no result: A1 apoptosis 2)
C[C@H](CO)N1C[C@H](C)[C@H](CN(C)Cc2ccc(Oc3ccccc3)cc2)Oc2ccc(NC(=O)Nc3cccc4ccccc34)cc2CC1=O	none (no result: A1 apoptosis 2)
C[C@@H]1CN([C@@H](C)CO)C(=O)Cc2cc(NC(=O)Nc3ccc4c(c3)OCO4)ccc2O[C@@H]1CN(C)Cc1ccc(Cl)c(Cl)c1	none (no result: A1 apoptosis 2)
C[C@@H]1CCCCO[C@H](CN(C)C(=O)Nc2ccc(F)cc2)[C@@H](C)CN([C@H](C)CO)C(=O)c2cc(NC(=O)Nc3ccc(C(F)(F)F)cc3)ccc2O1	T cruzi intra 62 (no result: A1 apoptosis 2)
CC(C)COC(=O)N(C)C[C@H]1OCc2cnnn2CCCC(=O)N([C@H](C)CO)C[C@H]1C	none (no result: INS-1E rescue, A1 apoptosis 2)
CCCCN(CCCC)c1ccc(/C=N/NC(=O)CCCCCCC(=O)OC)cc1	T cruzi intra 58.4
C[C@@H]1CCCCO[C@@H](CN(C)C(=O)Nc2ccc(F)cc2)[C@@H](C)CN([C@H](C)CO)C(=O)c2cc(NS(=O)(=O)c3ccc(Cl)cc3)ccc2O1	T cruzi intra 64.6
C[C@H](CO)N1C[C@H](C)[C@H](CN(C)S(=O)(=O)c2cccs2)Oc2ccc(NC(=O)C3CC3)cc2C1=O	none
C[C@@H]1CCCCO[C@H](CN(C)Cc2ccccc2)[C@H](C)CN([C@@H](C)CO)C(=O)c2cc(NC(=O)Nc3ccc(C(F)(F)F)cc3)ccc2O1	none (no result: INS-1E rescue, T cruzi intra)
C[C@@H]1CN([C@H](C)CO)C(=O)c2cccc(NC(=O)NC3CCCCC3)c2O[C@H]1CN(C)CC1CCCCC1	T cruzi intra 83
C[C@H](CO)N1C[C@H](C)[C@@H](CN(C)Cc2ccc(Cl)c(Cl)c2)Oc2c(NC(=O)c3ccncc3)cccc2C1=O	T cruzi intra 78.2
C[C@@H]1CCCCO[C@@H](CN(C)Cc2ccccc2)[C@@H](C)CN([C@H](C)CO)C(=O)c2cc(NC(=O)Cc3ccccc3)ccc2O1	none
C[C@@H]1CCCCO[C@@H](CN(C)C(=O)Nc2ccc(C(F)(F)F)cc2)[C@H](C)CN([C@H](C)CO)C(=O)c2cc(NC(=O)Nc3cccc4ccccc34)ccc2O1	none (no result: INS-1E rescue, T cruzi intra)
Cc1noc(C)c1S(=O)(=O)Nc1ccc2c(c1)C(=O)N([C@@H](C)CO)C[C@@H](C)[C@H](CN(C)C(=O)Nc1ccc(C(F)(F)F)cc1)OCCCC[C@H](C)O2	none (no result: INS-1E rescue, T cruzi intra)
C[C@@H]1CN([C@H](C)CO)C(=O)c2cccc(NC(=O)Nc3ccc(F)cc3)c2O[C@@H]1CN(C)Cc1ccc(-c2ccccc2)cc1	T cruzi intra 68.4 (no result: A1 apoptosis 2)
C[C@H](CO)N1C[C@H](C)[C@@H](CN(C)CC2CCCCC2)Oc2c(NC(=O)NC3CCCCC3)cccc2C1=O	none (no result: A1 apoptosis 2)
COc1ccc(S(=O)(=O)Nc2ccc3c(c2)CC(=O)N([C@@H](C)CO)C[C@@H](C)[C@@H](CN(C)S(=O)(=O)c2ccc(Cl)cc2)O3)cc1	T cruzi intra 60.4 (no result: A1 apoptosis 2)
C[C@H](CO)N1C[C@H](C)[C@H](CN(C)Cc2ccc(Cl)c(Cl)c2)Oc2c(NC(=O)Nc3ccccc3)cccc2C1=O	none
C[C@@H]1CCCCO[C@H](CN(C)C(=O)Nc2ccc3c(c2)OCO3)[C@H](C)CN([C@H](C)CO)C(=O)c2cc(NS(=O)(=O)c3ccc(F)cc3)ccc2O1	none (no result: INS-1E rescue, T cruzi intra)
C[C@@H]1CCCCO[C@@H](CN(C)Cc2ccc(C(=O)O)cc2)[C@@H](C)CN([C@H](C)CO)C(=O)c2cc(NS(=O)(=O)c3cccs3)ccc2O1	none
C[C@@H]1CN([C@@H](C)CO)C(=O)c2cc(NC(=O)Cc3ccccc3)ccc2O[C@@H](C)CCCCO[C@@H]1CN(C)C(=O)CCC(F)(F)F	none (no result: INS-1E rescue, T cruzi intra)
C[C@H]1CN([C@@H](C)CO)C(=O)c2cccc(NC(=O)Nc3ccc(C(F)(F)F)cc3)c2O[C@@H]1CN(C)Cc1ccc(Oc2ccccc2)cc1	none
C[C@@H]1CN([C@@H](C)CO)C(=O)c2cccc(NC(=O)NC3CCCCC3)c2O[C@H]1CN(C)Cc1ccc(C(F)(F)F)cc1	T cruzi intra 85 (no result: A1 apoptosis 2)

Screening data from PubChem BioAssay.
